# Test results reported in ChEMBL document CHEMBL3259728, “Design, synthesis and biological evaluation of some novel substituted quinazolines as antitumor agents” (2014).
# Tested on: SNB-19
# Assay: Growth inhibition of human SNB19 cells at 10 uM after 48 hrs by SRB assay
# Assay type: functional
# Conditions: SNB-19, 48 h, read-out: GI
# Procedure, shortened: (§1)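 NCI-60 primary one-dose screen run at the US NCI, with human tumour lines from nine cancer types. Compound added once at 10^-5 M, followed by 48 h incubation. End point was sulforhodamine B protein staining read spectrophotometrically. Result given as percent growth of treated cells against untreated controls, reported as % growth inhibition.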
row,SMILES,inhibition of growth at 10 µM [%]
1,Cc1ccc(C2=Nc3ccc(Cl)cc3C3=NNCC(=O)NN23)cc1,< 10

# Tested on: Malme-3M
# Assay: Growth inhibition of human MALME-3M cells at 10 uM after 48 hrs by SRB assay
# Assay type: functional
# Conditions: read-out: GI
# Procedure, shortened: as §1
row,SMILES,inhibition of growth at 10 µM [%]
1,Cc1ccc(C2=Nc3ccc(Cl)cc3C3=NNCC(=O)NN23)cc1,< 10

# Tested on: COLO 205
# Assay: Growth inhibition of human COLO205 cells at 10 uM after 48 hrs by SRB assay
# Assay type: functional
# Conditions: COLO 205, 48 h, read-out: GI
# Procedure, shortened: (§2)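 NCI primary one-dose screen. A single concentration of 10^-5 M was added to the cell culture, followed by 48 h incubation and an SRB protein-dye endpoint read spectrophotometrically. Results are growth percentage relative to untreated control cells, reported as % growth inhibition.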
row,SMILES,inhibition of growth at 10 µM [%]
1,Cc1ccc(C2=Nc3ccc(Cl)cc3C3=NNCC(=O)NN23)cc1,< 10

# Tested on: RPMI-8226
# Assay: Growth inhibition of human RPMI8226 cells at 10 uM after 48 hrs by SRB assay
# Assay type: functional
# Conditions: RPMI-8226, 48 h, read-out: GI
# Procedure, shortened: as §1
row,SMILES,inhibition of growth at 10 µM [%]
1,Cc1ccc(C2=Nc3ccc(Cl)cc3C3=NNCC(=O)NN23)cc1,< 10

# Tested on: IGROV-1
# Assay: Growth inhibition of human IGROV1 cells at 10 uM after 48 hrs by SRB assay
# Assay type: functional
# Conditions: IGROV-1, 48 h, read-out: GI
# Procedure, shortened: as §1
row,SMILES,inhibition of growth at 10 µM [%]
1,Cc1ccc(C2=Nc3ccc(Cl)cc3C3=NNCC(=O)NN23)cc1,< 10

# Tested on: not listed separately
# Assay: Growth inhibition of human LOXIMVI cells at 10 uM after 48 hrs by SRB assay
# Assay type: functional
# Conditions: LOX IMVI, read-out: GI
# Procedure, shortened: as §1
row,SMILES,inhibition of growth at 10 µM [%]
1,Cc1ccc(C2=Nc3ccc(Cl)cc3C3=NNCC(=O)NN23)cc1,< 10

# Tested on: PC-3
# Assay: Growth inhibition of human PC3 cells at 10 uM after 48 hrs by SRB assay
# Assay type: functional
# Conditions: PC-3, 48 h, read-out: GI
# Procedure, shortened: as §1
row,SMILES,inhibition of growth at 10 µM [%]
1,Cc1ccc(C2=Nc3ccc(Cl)cc3C3=NNCC(=O)NN23)cc1,< 10

# Tested on: SR
# Assay: Growth inhibition of human SR cells at 10 uM after 48 hrs by SRB assay
# Assay type: functional
# Conditions: read-out: GI
# Procedure, shortened: as §1
row,SMILES,inhibition of growth at 10 µM [%]
1,Cc1ccc(C2=Nc3ccc(Cl)cc3C3=NNCC(=O)NN23)cc1,< 10

# Tested on: HCT-116
# Assay: Growth inhibition of human HCT116 cells at 10 uM after 48 hrs by SRB assay
# Assay type: functional
# Conditions: HCT-116, 48 h, read-out: GI
# Procedure, shortened: as §1
row,SMILES,inhibition of growth at 10 µM [%]
1,Cc1ccc(C2=Nc3ccc(Cl)cc3C3=NNCC(=O)NN23)cc1,< 10

# Tested on: MDA-MB-231
# Assay: Growth inhibition of human MDA-MB-231 cells at 10 uM after 48 hrs by SRB assay
# Assay type: functional
# Conditions: MDA-MB-231, 48 h, read-out: GI
# Procedure, shortened: as §1
row,SMILES,inhibition of growth at 10 µM [%]
1,Cc1ccc(C2=Nc3ccc(Cl)cc3C3=NNCC(=O)NN23)cc1,11

# Tested on: not listed separately
# Assay: Growth inhibition of human HCC2998 cells at 10 uM after 48 hrs by SRB assay
# Assay type: functional
# Conditions: HCC 2998, 48 h, read-out: GI
# Procedure, shortened: as §1
row,SMILES,inhibition of growth at 10 µM [%]
1,Cc1ccc(C2=Nc3ccc(Cl)cc3C3=NNCC(=O)NN23)cc1,< 10

# Tested on: TK-10
# Assay: Growth inhibition of human TK10 cells at 10 uM after 48 hrs by SRB assay
# Assay type: functional
# Conditions: TK-10, 48 h, read-out: GI
# Procedure, shortened: as §1
row,SMILES,inhibition of growth at 10 µM [%]
1,Cc1ccc(C2=Nc3ccc(Cl)cc3C3=NNCC(=O)NN23)cc1,< 10

# Tested on: 786-0
# Assay: Growth inhibition of human 786-0 cells at 10 uM after 48 hrs by SRB assay
# Assay type: functional
# Conditions: 786-0, 48 h, read-out: GI
# Procedure, shortened: as §2
row,SMILES,inhibition of growth at 10 µM [%]
1,Cc1ccc(C2=Nc3ccc(Cl)cc3C3=NNCC(=O)NN23)cc1,< 10

# Tested on: not listed separately
# Assay: Growth inhibition of human OVCAR4 cells at 10 uM after 48 hrs by SRB assay
# Assay type: functional
# Conditions: OVCAR-4, 48 h, read-out: GI
# Procedure, shortened: as §1
row,SMILES,inhibition of growth at 10 µM [%]
1,Cc1ccc(C2=Nc3ccc(Cl)cc3C3=NNCC(=O)NN23)cc1,< 10

# Tested on: not listed separately
# Assay: Growth inhibition of human MOLT4 cells at 10 uM after 48 hrs by SRB assay
# Assay type: functional
# Conditions: MOLT-4, 48 h, read-out: GI
# Procedure, shortened: as §1
row,SMILES,inhibition of growth at 10 µM [%]
1,Cc1ccc(C2=Nc3ccc(Cl)cc3C3=NNCC(=O)NN23)cc1,< 10

# Tested on: not listed separately
# Assay: Growth inhibition of human RXF393 cells at 10 uM after 48 hrs by SRB assay
# Assay type: functional
# Conditions: RXF 393, 48 h, read-out: GI
# Procedure, shortened: as §1
row,SMILES,inhibition of growth at 10 µM [%]
1,Cc1ccc(C2=Nc3ccc(Cl)cc3C3=NNCC(=O)NN23)cc1,< 10

# Tested on: NCI-H460
# Assay: Growth inhibition of human NCI-H460 cells at 10 uM after 48 hrs by SRB assay
# Assay type: functional
# Conditions: NCI-H460, 48 h, read-out: GI
# Procedure, shortened: as §1
row,SMILES,inhibition of growth at 10 µM [%]
1,Cc1ccc(C2=Nc3ccc(Cl)cc3C3=NNCC(=O)NN23)cc1,< 10

# Tested on: SN12C
# Assay: Growth inhibition of human SN12C cells at 10 uM after 48 hrs by SRB assay
# Assay type: functional
# Conditions: read-out: GI
# Procedure, shortened: as §1
row,SMILES,inhibition of growth at 10 µM [%]
1,Cc1ccc(C2=Nc3ccc(Cl)cc3C3=NNCC(=O)NN23)cc1,< 10

# Tested on: NCI-H322M
# Assay: Growth inhibition of human NCI-H322M cells at 10 uM after 48 hrs by SRB assay
# Assay type: functional
# Conditions: read-out: GI
# Procedure, shortened: as §1
row,SMILES,inhibition of growth at 10 µM [%]
1,Cc1ccc(C2=Nc3ccc(Cl)cc3C3=NNCC(=O)NN23)cc1,< 10
